Rows were chosen to be rich in hits. Some 3.1% of all compounds tested hit in one or more screens of this group.
KCNK9 inh: KCNK9 potassium channel inhibitors, primary screen, HEK293 cells, thallium flux; FluxOR thallium flux fluorescence; hits give low values; B-score at 10 µM; actives 1.2% (n = 310,000); Potassium channel subfamily K member 9 (Homo sapiens), Q9NPC2;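 active = ratio B-score over 3 SD below the library mean, with starting fluorescence within 5 SD of its mean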;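 also: negative B-score means less thallium flux so channel inhibition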
hERG protect: hERG rescue from dofetilide block, primary screen, cell-based, CHO-hERG, FluxOR thallium flux, dofetilide IC70. AID 1511, 2009. actives 0.51% (n = 310,000). activation (rescue from dofetilide block), less the hit threshold, % at 10 µM. Voltage-gated inwardly rectifying potassium channel KCNH2 (Homo sapiens), Q12809. dofetilide IC70 present;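 active = activation above the mean of controls blocked by dofetilide plus 5 SD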;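 also: thallium influx through hERG after potassium depolarization seen as dye fluorescence rise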
Target sequence (Q12809 whole entry, looked up): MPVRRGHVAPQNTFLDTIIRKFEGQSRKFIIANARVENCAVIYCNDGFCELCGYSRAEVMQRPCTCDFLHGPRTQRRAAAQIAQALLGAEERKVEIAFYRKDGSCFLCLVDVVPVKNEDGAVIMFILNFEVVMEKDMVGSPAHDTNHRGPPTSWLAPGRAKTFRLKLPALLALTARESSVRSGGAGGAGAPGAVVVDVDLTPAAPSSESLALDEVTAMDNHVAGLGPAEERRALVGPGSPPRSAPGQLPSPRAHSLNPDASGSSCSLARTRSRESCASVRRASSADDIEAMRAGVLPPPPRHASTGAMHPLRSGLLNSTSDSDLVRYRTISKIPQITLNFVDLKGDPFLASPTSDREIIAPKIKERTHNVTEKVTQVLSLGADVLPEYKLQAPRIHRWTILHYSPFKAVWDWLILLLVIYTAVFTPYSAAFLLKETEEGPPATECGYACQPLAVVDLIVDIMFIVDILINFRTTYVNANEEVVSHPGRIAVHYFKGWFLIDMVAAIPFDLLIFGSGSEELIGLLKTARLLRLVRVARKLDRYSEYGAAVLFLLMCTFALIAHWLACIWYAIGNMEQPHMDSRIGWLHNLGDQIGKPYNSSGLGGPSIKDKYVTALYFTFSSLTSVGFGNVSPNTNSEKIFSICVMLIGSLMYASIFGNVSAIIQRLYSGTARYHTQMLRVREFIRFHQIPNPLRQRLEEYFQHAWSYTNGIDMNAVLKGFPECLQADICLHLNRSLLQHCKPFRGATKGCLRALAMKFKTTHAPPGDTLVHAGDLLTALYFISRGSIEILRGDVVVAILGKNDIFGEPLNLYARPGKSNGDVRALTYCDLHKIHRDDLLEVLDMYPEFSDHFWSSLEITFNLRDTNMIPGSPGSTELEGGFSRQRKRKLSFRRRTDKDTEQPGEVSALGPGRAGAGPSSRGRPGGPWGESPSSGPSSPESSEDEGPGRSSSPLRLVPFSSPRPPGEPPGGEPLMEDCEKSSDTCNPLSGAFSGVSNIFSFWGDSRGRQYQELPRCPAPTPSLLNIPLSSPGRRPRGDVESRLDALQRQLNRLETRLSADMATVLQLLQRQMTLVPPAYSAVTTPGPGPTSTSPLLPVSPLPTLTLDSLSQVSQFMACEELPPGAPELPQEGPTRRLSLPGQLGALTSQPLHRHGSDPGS
KCNQ1 pot: potentiators or activators of KCNQ1 channel, primary screen, cell-based, thallium flux, high-throughput; AID 2648, 2010; actives 0.35% (n = 310,000); B-score at 10 µM; CHO-K1 KCNQ1, thallium flux FluxOR fluorescence; hits give high values;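 active = fluorescence ratio B-score, a plate-corrected score, at least three library SD, with initial intensity B-score within 5 SD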
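System: Stable KCNQ1 CHO-K1 line | Incubation: 90 min dye loading and 20 min compound exposure, both at room temperature | Measure: Ratio B score | Medium: Assay buffer for compound exposure, DMSO matched across wells | Compound dosing: Single-concentration screen | Probe or stimulus: K+/Tl+ depolarizing stimulus | Measured by: Kinetic FluxOR fluorescence, 10 s baseline plus 110 s post-stimulus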
KCNQ1 block: inhibitors of human KCNQ1 channel, primary screen, cell-based, thallium flux, high-throughput | Potassium voltage-gated channel subfamily KQT member 1 (Homo sapiens), P51787 | CHO-K1 KCNQ1, FluxOR thallium flux fluorescence; hits give high values | B-score at 10 µM | actives 1.3% (n = 310,000);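 active = compounds whose thallium flux B-score, printed positive for inhibition, exceeds three library SD while starting fluorescence stays within three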;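 also: channel opened by potassium depolarization with thallium stimulus after 20 min compound exposure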
KCNK3 inh: human KCNK3 channel inhibitors, primary screen, CHO cells, FluxOR thallium flux, B-score. actives 0.84% (n = 340,000). B-score at 10 µM. Potassium channel subfamily K member 3 (Homo sapiens), O14649. FluxOR fluorescence; hits give low values;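 active = B-score under library mean minus 4 SD, starting fluorescence ratio at most library mean plus 5 SD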;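 also: more negative B-score means stronger inhibition of thallium flux through KCNK3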
KCNK9 block conf: KCNK9 potassium channel inhibitors, confirmation, HEK293 cells, thallium flux, duplicate | shares compounds with KCNK9 inh | FluxOR thallium flux fluorescence | inhibition, % at 10 µM | actives 43% (n = 4,900);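 active = thallium signal inhibited by more than 5 SD of the compound-free buffer control wells, on both duplicate plates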
Kir2-1 spec: mouse Kir2.1 channel inhibition, confirmation, selectivity assay for KCNK9 modulator project, cell-based, HEK293, thallium flux; Kir2.1 cells, FluxOR thallium flux fluorescence; actives 4% (n = 4,900); shares compounds with KCNK9 inh; inhibition, % at 10 µM; AID 492993, 2010;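 active = thallium signal drop more than 5 SD beyond the mean of the no-compound control wells, seen in both duplicate plates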;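 also: signal is fluorescence rise after thallium addition divided by baseline fluorescence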
KCNK9 uninduced: thallium flux in non-induced HEK293 cells, confirmation, counter-screen for KCNK9 inhibitor project, cell-based, second counter screen, non-induced KCNK9-HEK293; shares compounds with KCNK9 inh; FluxOR thallium flux; inhibition, % at 10 µM; actives 40% (n = 4,900);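 active = thallium signal drop beyond 5 SD of the untreated control mean, on both duplicate plates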
Large screens that a line does not name were inactive (follow-up assays come after a bar, where shown).

CC1(C)Cc2ccccc2C(N/N=C/c2ccc([N+](=O)[O-])cc2)=N1	none
Cc1sc2cc3c(c(C(=O)c4ccccc4)[n+]2c1C)-c1cccc2cccc-3c12	KCNK9 inh -10 (no result: KCNK3 inh) | KCNK9 block conf 41% | Kir2-1 spec 64% | KCNK9 uninduced 34%
CC1=NN(c2ccccc2)C(=O)/C1=C\c1ccc(Oc2ccc([N+](=O)[O-])cc2[N+](=O)[O-])cc1	none | KCNK9 block conf inactive | Kir2-1 spec inactive | KCNK9 uninduced inactive
O=C1CC2(CCN(C(=O)c3cccc([N+](=O)[O-])c3)CC2)Oc2ccccc21	none
CC(NC(=O)C1CCC(C(C)(C)C)CC1)C(c1ccccc1)N1CCOCC1 (stereo unspecified)	none | KCNK9 block conf inactive | Kir2-1 spec inactive | KCNK9 uninduced inactive
O=S(=O)(c1cnccc1N1CCN(CCO)CC1)N1CCCCC1	none
COc1ccc(NCc2nc3ccccc3n2CCOc2ccccc2)cc1	KCNK9 inh -11 | KCNK9 block conf inactive | Kir2-1 spec inactive | KCNK9 uninduced 33%
CCc1nc(Sc2nnnn2-c2ccccc2)c2c3c(sc2n1)CCCC3	none | KCNK9 block conf inactive | Kir2-1 spec inactive | KCNK9 uninduced inactive
O=C(c1cccc(C(F)(F)F)c1)N1CCOC12CCN(c1ncc(C(F)(F)F)cc1Cl)CC2	none | KCNK9 block conf inactive | Kir2-1 spec inactive | KCNK9 uninduced inactive
CCN(CC)S(=O)(=O)c1ccc(C(=O)NNC(=O)c2cccs2)cc1	none
C/C(=N\N(Cc1ccccc1)c1ccccc1)c1cccnc1	none
Cc1nc(-c2ccccc2)cc(-c2ccccc2)n1	none
C=C(C)COc1ccc(-c2ncncc2-c2ccc(Br)cc2)c(O)c1	none | KCNK9 block conf inactive | Kir2-1 spec inactive | KCNK9 uninduced inactive
Cc1ccc(-c2cc(C(=O)Nc3ccc(S(=O)(=O)Nc4onc(C)c4C)cc3)c3ccccc3n2)cc1	none | KCNK9 block conf inactive | Kir2-1 spec inactive | KCNK9 uninduced inactive
COc1ccc(C(=O)C2CCCN(Cc3cccc4c3OCO4)C2)cc1OC (stereo unspecified)	none | KCNK9 block conf inactive | Kir2-1 spec inactive | KCNK9 uninduced inactive
C(=N\N(Cc1ccccc1)c1ccccc1)/c1cccnc1	KCNK9 inh -12.3 | KCNK9 block conf 53.5% | Kir2-1 spec inactive | KCNK9 uninduced 26.0%
CCOc1ccc(NC(=S)N(CCc2c(C)[nH]c3ccccc23)Cc2cccnc2)cc1	none
O=C(NC1CC1)c1ccc(NS(=O)(=O)c2ccc(F)cc2)cc1	none
Cc1cc(C)c(C(=O)COC(=O)C2CCN(c3ccc(C(F)(F)F)cn3)CC2)cc1C	KCNQ1 block 7 | KCNK9 block conf inactive | Kir2-1 spec inactive | KCNK9 uninduced inactive
COCCOC(=O)C1=C(C)N=C2SCCC(=O)N2C1c1ccc(C(=O)OC)cc1 (stereo unspecified)	none
O=C(COc1ccccc1)NNC(=S)NC(=O)c1ccccc1	none
Cc1cc(C)n2nc(SCC(=O)c3cc(C)n(CC4CCCO4)c3C)nc2n1 (stereo unspecified)	none
CCOC(=O)C1=NN(C(=O)COc2ccccc2)C(O)(c2ccc(Br)cc2)C1 (stereo unspecified)	KCNK9 inh -11 | KCNK9 block conf inactive | Kir2-1 spec inactive | KCNK9 uninduced inactive
CC(C)(C)C1=NN(c2ccc([N+](=O)[O-])cc2)C(c2ccccc2)C1 (stereo unspecified)	KCNK9 inh -8.8, KCNQ1 block 9 | KCNK9 block conf 44% | Kir2-1 spec inactive | KCNK9 uninduced 48%
O=C(COC(=O)/C=C/c1cccc(F)c1)Nc1ccc(Cl)cn1	none
O=C(CCc1ccccc1)C(=O)N1CCCC(C(=O)c2cccc(Cl)c2)C1 (stereo unspecified)	none | KCNK9 block conf inactive | Kir2-1 spec 32% | KCNK9 uninduced 37%
COc1ccc(CNc2nc3ccccc3n2Cc2ccc(C)cc2)cc1OC	KCNK9 inh -8.48 | KCNK9 block conf 28.0% | Kir2-1 spec inactive | KCNK9 uninduced inactive
CC(C)c1cccc(C(C)C)c1NC(=O)CN(C)C1CCS(=O)(=O)C1 (stereo unspecified)	none (no result: KCNK9 inh, hERG protect, KCNQ1 pot, KCNQ1 block)
NNc1nc(C(F)(F)F)nc2ccccc12	none
CCOC(=O)C1C(=O)C=C(/C=C/c2ccc(N(C)C)cc2)CC1c1ccccc1 (stereo unspecified)	KCNK9 inh -8.2, KCNQ1 block 8 | KCNK9 block conf 46% | Kir2-1 spec 38% | KCNK9 uninduced 64%
O=C(NC1CCCC1)c1cc2nc(-c3ccccc3)cc(-c3ccccc3)n2n1	none
CCCOc1cccc(C(=O)NC(=S)Nc2cccc(C(F)(F)F)c2)c1	none | KCNK9 block conf inactive | Kir2-1 spec inactive | KCNK9 uninduced inactive
O=C(N/N=C/c1ccccn1)c1cc(-c2ccc3ccccc3c2)n[nH]1	KCNK9 inh -12.8 | KCNK9 block conf 45.0% | Kir2-1 spec inactive | KCNK9 uninduced 31.0%
O=c1c(C/C=C/c2ccccc2)c(O)ccn1CCc1c[nH]c2ccccc12	none | KCNK9 block conf inactive | Kir2-1 spec inactive | KCNK9 uninduced inactive
Cc1cc(OCCN2CCC(Cc3ccccc3)CC2)ccc1[N+](=O)[O-]	none | KCNK9 block conf inactive | Kir2-1 spec inactive | KCNK9 uninduced inactive
O=c1cc(CN2CCN(Cc3ccccc3)CC2)c2cc3c(cc2o1)CCC3	none | KCNK9 block conf inactive | Kir2-1 spec inactive | KCNK9 uninduced inactive
COc1cc(C(=O)N2CCN(c3cccc(C(F)(F)F)c3)CC2)ccc1OCC(=O)N1CCOCC1	none (no result: KCNK9 inh, hERG protect, KCNQ1 pot, KCNQ1 block)
CCOc1ccc(C(=O)NCC(C)C)cc1	none
CSc1ccc(C(=O)C2CCCN(C(=O)c3ccc4c(c3)OCO4)C2)cc1 (stereo unspecified)	none | KCNK9 block conf inactive | Kir2-1 spec inactive | KCNK9 uninduced inactive
CCc1ccccc1NC(=O)CN1CCN(CC(=O)Nc2cc(C)ccc2OC)CC1	none
COc1ccc(CCNC(=S)NC(=O)c2cccc(Cl)c2)cc1OC	none
CCc1ccc(C(=O)c2cnc3ccc(OC)cc3c2N2CCN(CC)CC2)cc1	none | KCNK9 block conf inactive | Kir2-1 spec inactive | KCNK9 uninduced inactive
COc1ccc(CNC(=O)CCn2ccc3cc(S(=O)(=O)N4CCCC4)ccc32)cc1	none

Source: PubChem (Johns Hopkins Ion Channel Center)
